Test results as given in ChEMBL document CHEMBL1128500, “Diamine and triamine analogs and derivatives as inhibitors of deoxyhypusine synthase: synthesis and biological activity” (J Med Chem, 1995).

Experiments:
Deoxyhypusine synthase = target: T1, Deoxyhypusine synthase (Rattus norvegicus, UniProt Q6AY53); assay: In vitro IC50 value by measuring the inhibition of deoxyhypusine synthase.
T1 sequence (Q6AY53 whole entry): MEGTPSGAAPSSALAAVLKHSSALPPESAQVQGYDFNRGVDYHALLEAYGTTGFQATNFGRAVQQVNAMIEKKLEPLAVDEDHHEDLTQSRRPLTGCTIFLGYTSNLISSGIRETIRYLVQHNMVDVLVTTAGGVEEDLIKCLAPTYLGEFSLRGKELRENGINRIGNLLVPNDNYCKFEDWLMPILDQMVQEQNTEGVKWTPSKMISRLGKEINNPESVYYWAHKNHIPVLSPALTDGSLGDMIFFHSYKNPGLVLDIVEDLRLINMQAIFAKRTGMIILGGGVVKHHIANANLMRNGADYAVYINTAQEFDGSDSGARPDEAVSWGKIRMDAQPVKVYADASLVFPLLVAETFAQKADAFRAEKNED

[1] = target: T2, Deoxyhypusine synthase (Homo sapiens) (UniProt P49366); assay: Effect on protein synthesis in CHO cells at concentration 3 uM.; details: Cricetulus griseus
T2 sequence (whole entry): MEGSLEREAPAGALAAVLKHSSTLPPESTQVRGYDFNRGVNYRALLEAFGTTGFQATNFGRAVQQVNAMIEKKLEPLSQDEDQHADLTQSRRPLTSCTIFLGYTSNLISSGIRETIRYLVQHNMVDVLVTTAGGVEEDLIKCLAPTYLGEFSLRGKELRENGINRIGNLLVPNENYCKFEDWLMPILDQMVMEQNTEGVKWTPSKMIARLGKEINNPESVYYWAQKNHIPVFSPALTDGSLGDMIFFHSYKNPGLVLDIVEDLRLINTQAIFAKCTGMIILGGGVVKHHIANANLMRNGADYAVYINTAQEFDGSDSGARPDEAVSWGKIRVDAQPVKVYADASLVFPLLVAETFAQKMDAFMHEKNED

CHO [2] = assay: Effect on spermidine uptake in CHO cells at concentration 3 uM.; assay type: functional, Cricetulus griseus
Method in brief: (§1)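 Spermidine uptake in CHO cells: total cellular radioactivity after 18 h growth with 5 μCi/mL [3H]spermidine in presence of compound, reported as percentage of untreated-cell value.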

[3] = target: T2, Deoxyhypusine synthase (Homo sapiens); assay: Effect on protein synthesis in CHO cells at concentration 10 uM.; details: Cricetulus griseus
[4] = target: T2, Deoxyhypusine synthase (Homo sapiens); assay: Effect on Hypusine formation in CHO cells at concentration 3 uM.; assay type: functional, cell-based; details: Cricetulus griseus
CHO [5] = assay: Effect on spermidine uptake in CHO cells at concentration 10 uM.; assay type: functional; method in brief: as §1
[6] = target: T2, Deoxyhypusine synthase (Homo sapiens); assay: Effect on Hypusine formation in CHO cells at concentration 10 uM.; assay type: functional, cell-based; details: Cricetulus griseus
CHO [7] = assay: Effect on hypusine synthesis in CHO cells at concentration 10 uM.; assay type: functional, Cricetulus griseus
CHO [8] = assay: Growth inhibition was measured against CHO cell line; - indicates >100 uM; assay type: functional, cell-based; details: Cricetulus griseus
Method in brief: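 CHO cells grown with compound for 72 h; cellular protein measured by bicinchoninic acid method as crude growth estimate (control protein rose ~16-fold over 72 h). Symbol gives compound range halving protein versus control: ++++ <0.5, +++ 0.5-1, ++ >1-10, + >10-100, - >100 μM.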

Structure (SMILES)	IC50 (Deoxyhypusine synthase) [µM]	Control [1] [%]	Control [3] [%]	Control [4] [%]	Control [6] [%]	Control (CHO [5]) [%]	other results
N=C(N)NCCCCCCNC(=N)N	112	–	–	–	–	–	–
N=C(N)NCCCOCCCNC(=N)N	8	100	–	100	100	100	Control (CHO [7]): 100%
NCCCNCCCN [NORSPERMIDINE]	41	–	–	–	–	–	–
N=C(N)NCCCCCCCCNCCCCCCCCNC(=N)N [IMINOCTADIENE]	3.5	100	84	100	100	95	–
N=C(N)NCCCSCCCNC(=N)N	21	100	60	100	74	81	–
N=C(N)NCCCCCCNCCCCCCNC(=N)N	40	93	87	96	100	95	–
NCCCCNCCCCN=C(N)N	0.16	88	93	7	3	28	Control (CHO [2]): 64%
CCNCCCCCCCN	275	–	–	–	–	–	Growth inhibition (CHO [8]): Not toxic
N=C(N)NCCCOCCCN	0.7	–	–	–	–	–	–
N=C(N)SCCCCCCSC(=N)N	780	–	–	–	–	–	–
CCNCCCCCCCN=C(N)N	–	34	28	76	36	95	–
NCCCNCCCN=C(N)N	–	77	75	50	23	34	Control (CHO [2]): 76%
N=C(N)CCCCCCCCCC(=N)N	> 1000	–	–	–	–	–	–
N=C(N)NCCCNCCCNC(=N)N	182	80	–	98	100	95	Growth inhibition (CHO [8]): Not toxic
N=C(N)NCCCCCCN	132	–	–	–	–	–	–
N=C(N)NCCCCCNCCCCCNC(=N)N	38	100	100	100	100	95	–
N=C(N)SCCCCCCCCSC(=N)N	> 1000	–	–	–	–	–	–

Structure (SMILES)	IC50 (Deoxyhypusine synthase) [µM]	Control [1] [%]	Control [3] [%]	Control [4] [%]	Control [6] [%]	Control (CHO [5]) [%]	other results
N=C(N)NCCCCCCCNCCCCCCCN	0.3	–	–	–	–	–	–
NCCCCCCNCCCCCCN	> 1000	–	–	–	–	–	–
N=C(N)NCCCCSCCCNC(=N)N	48	–	–	–	–	–	–
N=C(N)CCCCCCCCCCC(=N)N	> 1000	–	–	–	–	–	–
NCCCSCCCN	83	86	81	100	93	100	–
N=C(N)NCCCNCCCN	1.2	–	–	–	–	–	–
CCNCCCCCCCNC(=N)N	9	–	–	–	–	–	–
NCCCCCN=C(N)N	29	–	–	–	–	–	–
NCCCCCCCCNCCCCCCCCN=C(N)N	–	20	22	36	27	80	–
N=C(N)NCCCCN [AGMATINE]	156	–	–	–	–	–	–
N=C(N)NCCCCNCCCCNC(=N)N	3.2	100	100	100	100	85	–
N=C(N)NCCCCCCCCNC(=N)N	16.1	–	–	–	–	–	–
N#CCCNCCCCCCCNC(=N)N	96	–	–	–	–	–	–
NCCCCNCCCCN	556	–	–	–	–	–	Growth inhibition (CHO [8]): Not toxic
NC(N)=NCCCCN=C(N)N [ARCAINE]	179	–	–	–	–	–	–
N=C(N)SCCCCCCCSC(=N)N	> 1000	–	–	–	–	–	–

Continued, in another order:

IC50 (Deoxyhypusine synthase) [µM]	Control [1] [%]	Control [3] [%]	Control [4] [%]	Control [6] [%]	Structure (SMILES)	Control (CHO [5]) [%]	other results
116	–	–	–	–	NCCCCCCCCNCCCCCCCCN	–	–
0.03	62	50	0	–	N=C(N)NCCCCCCCN	–	Control (CHO [2]): 100%
6.8	–	–	–	–	[H]/N=C(/N)NCCCCCNC(=N)N	–	–
1.9	40	25	50	24	NCCCSCCCN=C(N)N	100	–
74	–	–	–	–	N=C(N)NCCCCCCNCCCCCCN	–	–
> 1000	–	–	–	–	N=C(N)SCCCCCSC(=N)N	–	–
13	–	–	–	–	N=C(N)NCCCCCCCCNCCCCCCCCN	–	–
63	–	–	–	–	NCCCCCCCNCCCCCCCN	–	–
3.4	–	–	–	–	N=C(N)NCCCCCCCNC(=N)N	–	–
13	100	85	100	100	NCCCOCCCN	100	–
0.55	–	–	–	–	N=C(N)NCCCCCCCCN	–	–
> 1000	–	–	–	–	NCCCCCNCCCCCN	–	–
–	45	35	61	48	NCCCCCCNCCCCCCN=C(N)N	80	–
385	–	–	–	–	NCCCNOCCCN	–	–
> 1000	–	–	–	–	N=C(N)CCCCCC(=N)N	–	–
120	–	–	–	–	N=C(N)CCCCCCCC(=N)N	–	–
100	80	65	–	92	NCCCCCNCCCCCN=C(N)N	74	–
> 1000	–	–	–	–	N=C(N)SCCCCSC(=N)N	–	–
> 1000	–	–	–	–	N=C(N)CCCCCCCCC(=N)N	–	–
235	–	–	–	–	NCCCCSCCCN	–	–
> 1000	–	–	–	–	N=C(N)CCCCCCC(=N)N	–	–
–	24	20	34	22	NCCCCCCCNCCCCCCCN=C(N)N	65	–
–	98	92	76	20	NCCCOCCCN=C(N)N	95	–
0.08	88	67	90	74	N=C(N)NCCCCCCCNCCCCCCCNC(=N)N	95	–
